Results on 1 molecule are retold here after ChEMBL document CHEMBL3580565, “Synthesis and Biological Evaluation of Cyclopentaquinoline Derivatives as Nonsteroidal Glucocorticoid Receptor Antagonists” (J Med Chem, 2015).

Data set [1] is described as follows: Oral bioavailability (0 to infinity) in Sprague-Dawley rat at 10 mg/kg by LC/MS/MS analysis. The format is ADME, organism-based. The following applies: in vivo. Summed up: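 Bioavailability from paired studies in male Sprague–Dawley rats: 1 mg/kg i.v. and 10 mg/kg p.o. (n = 4 each). Jugular vein heparinized plasma sampled up to 24 h, quantified by LC/MS/MS.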

Data set [2] in a line: Half life in Sprague-Dawley rat at 10 mg/kg, po by LC/MS/MS analysis. The data set is classed as ADME, organism-based. The conditions noted are these: in vivo. In outline: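 Male Sprague–Dawley rats dosed orally (n = 4). Jugular vein blood sampled at 0.25, 0.5, 1, 2, 4, 6 and 24 h into heparin, plasma obtained by centrifugation. Concentrations determined by LC/MS/MS.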

The target of data set [3] is T1, Mineralocorticoid receptor (Homo sapiens, UniProt P08235).
T1 sequence (P08235 whole entry): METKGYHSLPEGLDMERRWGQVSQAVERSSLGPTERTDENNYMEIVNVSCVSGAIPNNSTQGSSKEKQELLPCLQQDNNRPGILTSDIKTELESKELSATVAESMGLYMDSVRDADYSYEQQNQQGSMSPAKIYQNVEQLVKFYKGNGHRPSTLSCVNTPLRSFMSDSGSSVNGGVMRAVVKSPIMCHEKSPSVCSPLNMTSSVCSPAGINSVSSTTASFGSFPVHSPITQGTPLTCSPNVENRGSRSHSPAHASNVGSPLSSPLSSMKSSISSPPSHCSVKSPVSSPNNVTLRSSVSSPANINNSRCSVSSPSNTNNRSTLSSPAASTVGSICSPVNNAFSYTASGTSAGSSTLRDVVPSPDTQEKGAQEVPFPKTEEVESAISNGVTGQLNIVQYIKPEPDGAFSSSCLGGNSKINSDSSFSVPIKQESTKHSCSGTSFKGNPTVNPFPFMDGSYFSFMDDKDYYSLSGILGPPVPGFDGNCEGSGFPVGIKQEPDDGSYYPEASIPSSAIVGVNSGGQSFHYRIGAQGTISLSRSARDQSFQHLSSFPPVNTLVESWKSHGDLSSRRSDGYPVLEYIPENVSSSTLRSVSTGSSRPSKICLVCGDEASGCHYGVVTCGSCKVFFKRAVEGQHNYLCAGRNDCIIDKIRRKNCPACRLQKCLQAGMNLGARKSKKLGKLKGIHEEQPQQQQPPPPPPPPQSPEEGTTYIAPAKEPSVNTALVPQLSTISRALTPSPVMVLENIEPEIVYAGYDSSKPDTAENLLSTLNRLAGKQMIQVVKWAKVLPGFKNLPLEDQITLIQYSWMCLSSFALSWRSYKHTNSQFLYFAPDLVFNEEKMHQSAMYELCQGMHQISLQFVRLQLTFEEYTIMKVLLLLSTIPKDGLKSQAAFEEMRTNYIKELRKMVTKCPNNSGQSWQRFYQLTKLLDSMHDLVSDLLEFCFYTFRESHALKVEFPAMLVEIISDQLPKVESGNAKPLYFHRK
The data set is described as follows: Displacement of [3H]-aldosterone from cytosolic fraction of human recombinant mineralocorticoid receptor by scintillation counting analysis. Background: Loss of bound radioactivity is the signal in a displacement assay; it reports binding, not function.

Another data set relates to Rattus norvegicus. The data set is described as follows: Antidepressant-like activity in Wistar rat assessed as immobility time at 100 mg/kg, po administered at 1, 5, 23.5 hrs prior to testing measured for 5 mins by forced swimming test (reference value: 211.3 to 232.2 secs). The format is functional.
A further data set addresses T2, Glucocorticoid receptor (Homo sapiens, UniProt P04150).
T2 sequence (P04150 whole entry): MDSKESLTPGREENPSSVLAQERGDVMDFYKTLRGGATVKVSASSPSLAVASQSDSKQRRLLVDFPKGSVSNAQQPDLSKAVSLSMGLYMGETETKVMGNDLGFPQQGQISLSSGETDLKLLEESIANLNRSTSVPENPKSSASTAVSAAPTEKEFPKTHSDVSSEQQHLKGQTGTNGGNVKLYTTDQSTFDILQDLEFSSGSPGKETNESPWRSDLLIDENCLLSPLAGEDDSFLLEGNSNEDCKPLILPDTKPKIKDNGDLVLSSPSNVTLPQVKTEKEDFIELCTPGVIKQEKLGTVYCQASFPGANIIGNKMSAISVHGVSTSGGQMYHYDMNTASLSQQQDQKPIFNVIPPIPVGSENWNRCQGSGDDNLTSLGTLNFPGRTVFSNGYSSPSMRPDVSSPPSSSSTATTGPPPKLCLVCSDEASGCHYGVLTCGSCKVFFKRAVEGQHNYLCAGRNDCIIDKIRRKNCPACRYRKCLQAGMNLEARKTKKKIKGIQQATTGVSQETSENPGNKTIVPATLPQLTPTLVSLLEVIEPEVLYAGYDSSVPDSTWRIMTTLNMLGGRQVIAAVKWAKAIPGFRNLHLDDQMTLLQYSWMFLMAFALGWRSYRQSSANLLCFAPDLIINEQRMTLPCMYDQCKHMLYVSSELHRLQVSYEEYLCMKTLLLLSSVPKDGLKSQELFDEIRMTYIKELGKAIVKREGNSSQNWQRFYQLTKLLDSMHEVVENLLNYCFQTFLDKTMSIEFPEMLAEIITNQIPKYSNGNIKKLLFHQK
Briefly: Antagonist activity at human glucocorticoid receptor transfected in CHOK1 cells assessed as inhibition of dexamethasone-induced receptor transcriptional activity after 6 hrs by luciferase reporter gene assay. The format is cell-based, CHO-K1. Background: In a reporter assay the amount or activity of a reporter protein is the signal.

The term bioavailability denotes dose-corrected exposure relative to a reference, in per cent. The low end stands for poor availability, the high end for good availability. The half-life is how long it takes for the measured level to halve. A low value points to rapid decline. Usually Ki stands for a measure of affinity in units of concentration, obtained from inhibition or displacement. One may read the IC50 as the concentration at which inhibition is half-maximal. `Cc1noc(C)c1-c1cc2c(c3c1CCC3)NC(C)(C)C(=O)C2(C)C` yielded a bioavailability in data set [1] of 59%. Also, the half-life in data set [2] was 4.6 h. Moreover, the Ki in data set [3] is > 3 µM. Moreover, the Time in the data set on Rattus norvegicus is 187.3 s. Further, the IC50 on Glucocorticoid receptor came to 0.03 µM.
